SENP6 block = blocks the human protease SENP6; Q9GZR1; Recombinant SENP6 catalytic domain, aminoluciferin luminescence; inhibition, % at 10 µM; hit rate 1.8% among 330,000; AID 2599;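 active = inhibition above about 50% at the single tested dose, limit read from the data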;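 note: plate controls were DMSO wells with enzyme for no effect and DMSO wells lacking enzyme for full effect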
Target sequence (Q9GZR1 628-1112 limits assumed): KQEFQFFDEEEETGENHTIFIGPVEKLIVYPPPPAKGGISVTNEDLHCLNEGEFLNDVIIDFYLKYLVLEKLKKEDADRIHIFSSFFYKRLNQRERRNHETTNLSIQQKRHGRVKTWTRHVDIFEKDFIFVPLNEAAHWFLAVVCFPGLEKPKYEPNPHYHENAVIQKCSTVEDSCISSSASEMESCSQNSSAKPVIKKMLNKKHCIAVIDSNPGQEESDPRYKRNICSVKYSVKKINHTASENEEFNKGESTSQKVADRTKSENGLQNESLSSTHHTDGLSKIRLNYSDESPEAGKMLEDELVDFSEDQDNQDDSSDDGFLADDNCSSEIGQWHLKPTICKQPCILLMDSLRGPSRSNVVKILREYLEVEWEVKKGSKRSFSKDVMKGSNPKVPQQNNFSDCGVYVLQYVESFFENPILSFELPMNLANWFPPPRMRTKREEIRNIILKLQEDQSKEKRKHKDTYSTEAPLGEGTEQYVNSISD
SENP7 inh = SENP7 protease inhibition; AID 434973; inhibition, % at 5 µM; recombinant SENP7, Z-RLRGG-aminoluciferin luminescence, 40 min; hit rate 1.5% among 330,000; Q9BQF6;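 active = inhibition above about 50% at the single test dose, limit read from the data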;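 note: plate controls were DMSO with enzyme for no effect and no enzyme buffer wells for full effect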
SENP8 block-1 = SENP8 (human) protease inhibition. inhibition, % at 20 µM. hit rate 0.64% among 360,000. recombinant SENP8, Nedd8 substrate fluorescence; in the data active = inhibition mostly above about 40%, no sharp cut-off; inactive = mostly below about 27%
SENP1 FRET inh = SENP1 (human) catalytic domain inhibition; Q9P0U3; recombinant SENP1 catalytic domain, CyPet-SUMO1-YPet FRET cleavage; inhibition, % at 10 µM; hit rate 0.21% among 360,000; AID 624204;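 active = inhibition at least 30% at 10 µM, raw YFP signal under a set limit, fluorescence ratio 0.5 to 1.5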;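 note: 0% = enzyme with DMSO and 100% = no enzyme wells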
Target sequence (Q9P0U3 419-644 limits assumed): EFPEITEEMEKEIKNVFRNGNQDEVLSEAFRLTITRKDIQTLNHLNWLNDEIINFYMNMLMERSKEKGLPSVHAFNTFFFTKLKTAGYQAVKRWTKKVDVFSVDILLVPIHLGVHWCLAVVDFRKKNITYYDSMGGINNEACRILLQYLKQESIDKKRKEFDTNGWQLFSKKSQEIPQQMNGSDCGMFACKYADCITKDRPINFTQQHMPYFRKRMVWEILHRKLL
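Material – human SENP1 catalytic domain · Input – SENP1 enzyme, 20 pM final · Compound dosing – single concentration of 10 µM compound, 0.5% DMSO final · Timing – enzyme reaction for 50 min at room temperature, dark · Measured by – FRET fluorescence in CFP and YFP emission channels · Control set – no-enzyme wells low, DMSO-plus-enzyme wells high control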
SENP8 block-2 = SENP8 protease inhibition. Q96LD8. purified SENP8, Z-RLRGG-aminoluciferin cleavage, luminescence. inhibition, % at 10 µM. hit rate 1.2% among 330,000. AID 2540; in the data active = inhibition above about 50%
SENP8 confirm = confirmation of human SENP8 protease inhibitors; shares compounds with SENP7 inh; Recombinant SENP8, Z-RLRGG-aminoluciferin luminescence, 60 min; inhibition, % at 12.5 µM; hit rate 40% among 6,200;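 active = mean inhibition across replicates above about 50%, limit read from the data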
SENP6 conf = human SENP6 inhibition, confirmed. shares compounds with SENP7 inh. recombinant SENP6, Z-RLRGG-aminoluciferin luminescence. inhibition, % at 12.5 µM. hit rate 58% among 6,200. AID 488915
SENP7 conf = confirmation of human SENP7 protease inhibitors | shares compounds with SENP7 inh | recombinant SENP7, Z-RLRGG-aminoluciferin luminescence, 40 min | inhibition, % at 12.5 µM | hit rate 69% among 6,200 | AID 488917
Casp3 SENP sel = selectivity test for SENP inhibitors: human caspase-3 inhibition. shares compounds with SENP7 inh. purified caspase-3, Z-DEVD-aminoluciferin luminescence, 60 min. inhibition, % at 12.5 µM. hit rate 60% among 6,200;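 active = mean inhibition above about 50%, limit read from the data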;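 note: plate controls were enzyme with DMSO for no effect and wells without caspase-3 for full effect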
SENP luc ctr = counter-screen for SENP inhibitors: luminescence interference; AID 488919; Pre-incubated SENP8/Z-RLRGG-aminoluciferin, luciferase luminescence interference; hit rate 39% among 6,200; shares compounds with SENP7 inh; inhibition, % at 12.5 µM;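 active = mean inhibition above about 50% when retested at one dose, limit read from the data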;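 note: plate controls were DMSO wells with completed reaction for no effect and substrate without enzyme for full effect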
Starred values were filed as active, the others as inactive; / = no result shown. The list is not random: actives were taken first. Their share in the collection is about 2.5%.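 Rule for the calls, unless noted: active = mean inhibition above about 50% in the one-dose retest (limit read from the data); inactive = the rest.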

SMILES	SENP6 block	SENP7 inh	SENP8 block-1	SENP1 FRET inh	SENP8 block-2	SENP8 confirm	SENP6 conf	SENP7 conf	Casp3 SENP sel	SENP luc ctr
COc1ccc(Nc2c([N+](=O)[O-])ccc3c2=NC2(CCCCC2)N=3)cc1	11.8	-0.8	18.9	3.0	1.1	/	/	/	/	/
COC(=O)c1sccc1N/N=C/c1cccc(Oc2ccccc2)c1	63.1*	96.9*	-98.7	0.0	94.9*	30.4	53.2*	34.3	94.2*	9.0
COC(=O)c1sccc1NC(=O)Cc1ccc(OC)cc1	51.3*	42.2	12.7	0.3	23.2	48.7	43.8	79.2*	62.7*	57.9*
O=C(CCC(=O)c1ccc(F)cc1)NC1CCCN(Cc2ccccc2F)C1 (stereo unspecified)	3.4	6.3	9.4	0.9	-10.0	/	/	/	/	/
N/C(=N\N=C\c1ccc(Br)o1)c1nonc1N	47.5	36.3	17.2	0.1	30.6	/	/	/	/	/
CC(=O)Nc1ccc(S(=O)(=O)Nc2ccc3nc(C)sc3c2)cc1	5.4	3.7	0.8	2.6	2.1	/	/	/	/	/
Cc1cccc(C(=O)NCCC(=O)Nc2ccc(F)c([N+](=O)[O-])c2)c1	8.3	9.6	13.2	0.0	6.9	/	/	/	/	/
CSc1cccc(NC(=O)c2ccc(NC3=NC4CS(=O)(=O)CC4S3)cc2)c1 (stereo unspecified)	-6.4	1.0	17.8	-0.6	10.4	/	/	/	/	/
O=c1c2ccccc2cnn1-c1ccc2ccccc2c1	87.5*	82.2*	-117.9	-2.3	67.3*	53.0*	76.9*	94.5*	80.5*	24.6
Cc1ccc(N=Nc2ccc3ccccc3c2O)cc1	46.0	100.4*	16.2	5.8	90.1*	6.2	7.4	1.3	1.5	6.8
CN(C(=O)CSCC(=O)O)C1CCCCC1	5.4	6.7	2.8	1.5	-0.2	/	/	/	/	/
CCOC(=O)/C(=C/c1c(C)n(C)c2ccc([N+](=O)[O-])cc12)C(C)=O	-1.7	-5.0	20.9	3.2	-0.1	/	/	/	/	/
O=C(O)c1ccc(COc2ccccc2[N+](=O)[O-])o1	57.5*	30.3	15.1	0.9	15.1	45.9	35.2	70.7*	11.3	50.0*
CN(C)/C=C/C(=O)c1cnc(-c2ccccc2)s1	-0.2	-9.6	9.9	0.1	-3.9	/	/	/	/	/
O=C(NCCCN1CCOCC1)c1sc2cc(Cl)ccc2c1Cl	-24.0	-5.3	11.8	1.8	-3.6	/	/	/	/	/
Cc1cc([N+](=O)[O-])cc(/C=N\NC(=O)C2COc3ccccc3O2)c1O (stereo unspecified)	64.0*	6.1	16.2	-33.9	21.9	23.7	11.7	66.1*	38.4	30.0
COc1ccc(/C=N/Nc2ccc(C(=O)O)cc2)cc1Br	95.0*	100.1*	-330.3	-1.5	97.2*	98.9*	99.5*	102.0*	97.9*	97.8*
CCC1(C)N=C(c2ccc3c(c2)OCO3)CC(c2ccccc2O)N1 (stereo unspecified)	90.9*	2.1	-150.9	-5.5	78.5*	82.0*	46.3	12.8	47.8	62.8*
O=C(O)c1cccc2c(/C=N/Nc3ccccn3)c[nH]c12	90.0*	90.3*	14.3	2.2	87.8*	64.8*	92.2*	93.0*	93.1*	46.9
O=C(/C=C\Nc1ccccc1Br)c1ccc2c(c1)OCO2	87.1*	89.0*	-20.3	-37.1	86.4*	84.2*	92.8*	97.8*	78.0*	8.5
O=C(Nc1ccc(C(=O)N2CCOCC2)cc1)Nc1cccc(Cl)c1	68.6*	56.7*	-3.3	0.8	39.8	60.5*	58.0*	84.8*	61.1*	62.6*
CC(C)[C@H](NC(=O)c1ccccc1)C(=O)OCC(=O)Nc1ncc(Cl)cc1Cl	-8.3	1.3	0.1	-1.7	-9.9	/	/	/	/	/
Clc1ccc(CSc2ccc(-c3ccco3)nn2)cc1	2.5	-8.1	8.6	1.6	-3.5	/	/	/	/	/
CCCS(=O)(=O)NC(=O)C1(C)CCN(C(=O)c2cc(F)cc(F)c2)C1 (stereo unspecified)	/	/	16.0	3.6	/	/	/	/	/	/
COC(=O)C(C)NC(=O)c1cn(-c2ccccc2OC)c(=O)c2ccccc12 (stereo unspecified)	-10.2	2.4	-7.2	0.3	-3.0	/	/	/	/	/
SMILES	SENP6 block	SENP7 inh	SENP8 block-1	SENP1 FRET inh	SENP8 block-2	SENP8 confirm	SENP6 conf	SENP7 conf	Casp3 SENP sel	SENP luc ctr
CCN(CC)C(=O)Cn1cc(S(=O)(=O)CC(=O)NC2CCCCC2)c2ccccc21	-5.0	-5.0	16.9	0.7	3.4	/	/	/	/	/
COC(=O)c1ccc(COc2ccc(Cl)cc2)o1	18.5	-0.8	14.1	1.8	31.5	/	/	/	/	/
O=C(Nc1ccc([N+](=O)[O-])cc1Cl)c1cccc([N+](=O)[O-])c1	/	/	15.1	1.9	/	/	/	/	/	/
Cc1c(OCc2ccc(C(=O)O)o2)ccc2c3c(c(=O)oc12)CCC3	81.9*	7.8	-152.7	-32.1	73.7*	9.5	84.4*	84.5*	16.7	57.0*
O=C(NCc1ccc(F)cc1F)Nc1cnccc1C(F)(F)F	0.3	1.1	23.3	4.9	9.8	/	/	/	/	/
Cc1nnc(N2C(=O)C(O)=C(C(=O)c3ccco3)C2c2ccc(C(C)(C)C)cc2)s1 (stereo unspecified)	86.2*	5.3	-34.6	54.5	49.9	23.9	19.6	15.1	32.0	18.2
N/C(=N\OC(=O)c1ccc(F)cc1)c1ccccc1	96.7*	98.3*	16.4	4.0	90.5*	95.5*	96.4*	101.8*	97.3*	94.3*
CSc1ccc(/C=N/Nc2ccc(Cl)c(C(=O)O)c2)cc1	76.3*	-3.9	-69.3	-0.2	77.1*	-27.9	90.8*	99.8*	25.0	92.1*
COC(=O)c1ccc(NC(=O)CCCN2C(=O)NC(C)(C)C2=O)cc1	1.0	-4.8	5.0	-1.4	6.7	/	/	/	/	/
Oc1[nH]c2ccccc2c1N=Nc1ccccc1	87.9*	80.4*	49.5*	-21.7	73.2*	39.8	72.7*	93.9*	62.1*	7.0
CN(C)S(=O)(=O)c1ccc2nc(NC(=O)c3cccs3)sc2c1	72.8*	55.3*	-236.8	3.2	39.8	77.4*	74.3*	89.6*	72.2*	75.9*
COc1ccc2c(c1)oc(=O)c1cc(OC)ccc12	65.3*	79.6*	-212.0	-0.5	46.2	41.8	43.3	62.7*	65.1*	26.9
CN1CCc2cc3c(c4c2[C@H]1[C@H](O)c1ccccc1-4)OCO3	59.4*	43.2	-15.3	-32.5	15.7	33.3	77.7*	64.2*	69.9*	9.4

Screening data as filed in PubChem BioAssay.
